Screening data from PubChem.
The list is not random: actives were taken first. Their share in the collection is about 0.58%.
miR122 inh = blocks miR-122 activity in Huh7 sensor cells; activation (reporter increase), % at 12.5 µM; 340,000 tested, 0.3% active; AID 602342; Huh7 miR-122 Renilla luciferase sensor, 48 h; neutral wells = 0, positive control = 100;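 active means mean replicate activation score at least 90 and every replicate individually at or above 90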;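 further: higher luciferase means less miR-122 activity so hits act as miR-122 inhibitors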
PglD DTNB = inhibitors of Campylobacter jejuni PglD acetyltransferase; inhibition, % at 12.5 µM; 360,000 tested, 0.098% active; purified PglD enzyme, DTNB colorimetric CoA detection; AID 602405; in the data active means inhibition above about 16%, passing the limit was not always enough
ERp5 inh = blocks human ERp5 reductase activity on insulin | inhibition, % at 9.99 µM | 350,000 tested, 0.05% active | ERp5 insulin aggregation, absorbance 650 nm, 90 min;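 active means mean replicate inhibition above about 25%, with every replicate also reaching it, limit read from the data, passing the limit was not always enough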
Target sequence (Q15084 whole entry, looked up): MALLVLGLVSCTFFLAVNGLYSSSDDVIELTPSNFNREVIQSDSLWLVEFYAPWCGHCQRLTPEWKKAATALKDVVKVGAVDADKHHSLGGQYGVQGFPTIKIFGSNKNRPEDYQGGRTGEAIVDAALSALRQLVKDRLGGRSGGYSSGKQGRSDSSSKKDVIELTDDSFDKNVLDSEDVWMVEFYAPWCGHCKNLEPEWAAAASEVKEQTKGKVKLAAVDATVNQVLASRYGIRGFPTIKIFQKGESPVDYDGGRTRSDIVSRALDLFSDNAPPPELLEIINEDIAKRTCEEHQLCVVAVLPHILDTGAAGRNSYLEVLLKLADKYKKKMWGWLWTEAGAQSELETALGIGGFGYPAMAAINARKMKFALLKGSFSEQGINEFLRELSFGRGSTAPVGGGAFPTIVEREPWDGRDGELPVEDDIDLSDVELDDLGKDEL
PDI turbidity = inhibitors of human protein disulfide isomerase | inhibition, % at 10 µM | PDI insulin aggregation turbidity, A650, 90 min | AID 588391 | 350,000 tested, 0.052% active | P07237;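 active means mean inhibition across replicates of 30% or more, whatever share of single replicates reach that level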
Cneo AK release = Cryptococcus neoformans lysis via adenylate kinase release. C. neoformans lysis, adenylate kinase release luminescence, 4 h; normalised: neutral wells 0, clomiphene wells 100. lysis activity, % at 15 µM. 360,000 tested, 0.2% active;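 active means mean lysis activity across replicates of at least 80%, whatever share of replicates individually reach that level; inactive means mean lysis activity below 80%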
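Assay system: C. neoformans cells. Amount: yeast cell density of 5 × 10^6 cells/mL. Technique: AK luminescence. Buffer or medium: YPD. Times: static 4 h at 37 °C with compound, 1 h detection. Dosing: single-point compound dose. Read-out: lysis from increased AK signal.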
PvdQ acylase = P. aeruginosa PvdQ acylase inhibition | 340,000 tested, 0.063% active | inhibition, % at 10 µM | AID 488965 | purified PvdQ acylase, fluorescence plate reader; in the data active means inhibition above about 30%, passing the limit was not always enough;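 further: 0% = vehicle neutral wells and 100% = reference inhibitor wells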
The depositor's hits bear a star; / = no result shown; ! = not active in a repeat; [ ] = remark or other dose.

SMILES | miR122 inh | PglD DTNB | ERp5 inh | PDI turbidity | Cneo AK release | PvdQ acylase
CCCNC(=O)C[C@H]1CC[C@@H]2[C@@H](COc3ccc(NC(=O)c4ccccc4)cc3C(=O)N2C)O1 | -7.9[16.7 µM] | 1.9 | 63.7* | / | -2.6 | /
CO[C@H]1CN(C)C(=O)c2ccc(NC(C)=O)cc2OC[C@H](C)N(C(=O)c2ccncc2)C[C@@H]1C | 27.3[16.7 µM] | 6.2 | 1.5 | / | 82.0* | /
CCOCc1nnc(NC(C)=O)s1 | 1.4 | 3.0 | / | -9.8 | 1.5 | 4.2
C[C@H]1CN([C@@H](C)CO)C(=O)CCCn2cc(nn2)CO[C@@H]1CN(C)Cc1cccc(C(F)(F)F)c1 | 4.0[16.7 µM] | -2.6 | 44.4* | / | 13.2 | /
C[C@@H]1CN([C@H](C)CO)C(=O)c2cccc(NC(=O)c3ccncc3)c2O[C@H]1CN(C)C(=O)Nc1ccccc1 | 19.8[16.7 µM] | -0.8 | 2.8 | / | 103.6* | /
O=C(Cc1ccncc1)Nc1ccc2c(c1)[C@H]1C[C@@H](CC(=O)N3CCc4ccccc4C3)O[C@H](CO)[C@H]1O2 | -8.0[16.7 µM] | 3.3 | -7.9 | / | -22.4 | /
C[C@H](CO)N1C[C@H](C)[C@@H](CN(C)Cc2ccccn2)Oc2ncc(Br)cc2C1=O | -3.6 | 4.0 | -2.6 | -2.5 | -0.3 | /
O=c1c2ccccc2c(C=NC2CCS(=O)(=O)C2)c(O)n1-c1ccccc1 (configuration not stated) | 1.0 | -8.3 | / | 3.7 | 0.9 | 8.5
COCCNC(=O)C[C@@H]1CC[C@H]2[C@@H](COC[C@@H](O)CN2Cc2cccc(-c3ccncc3)c2)O1 | -2.5[16.7 µM] | 1.4 | -3.4 | / | 0.0 | /
O=c1oc(-c2ccccc2Cl)nc2ccsc12 | 6.4 | -8.1 | / | -2.8 | -3.1 | 17.2
Cc1ccc(S(=O)(=O)n2nc(C)c(Br)c2C)c(C)c1C | 104.5* | / | / | 8.7 | / | -6.7
CCOc1ccc(NS(=O)(=O)c2ccc(OCC)c3ncccc23)cc1 | 139.3* | 2.7 | / | 5.0 | 0.9 | 3.4
Nc1c(N(Cc2ccco2)C(=O)c2ccc(Cl)cc2)c(=O)[nH]c(=O)n1Cc1ccccc1 | 5.4 | 10.2 | 3.0 | 18.7 | 3.0 | -13.2
C[C@@H]1CCCCO[C@@H](CN(C)CC2CC2)[C@@H](C)CN([C@H](C)CO)C(=O)c2cc(NC(=O)CCC(F)(F)F)ccc2O1 | -3.0[16.7 µM] | -4.5 | -2.4 | / | 14.6 | /
O=C(c1cccc(F)c1)N1C[C@@H]2[C@H](c3ccccc31)[C@H](CO)N2C(=O)c1cccc(F)c1 | 10.0[16.7 µM] | 3.6 | -1.0 | / | -0.1 | /
CCN(CC)c1ccc(NC(=O)c2ccccn2)cc1S(=O)(=O)Nc1ccccc1OC | 124.5* | 0.0 | 18.8 | -4.0 | 0.9 | -2.3
C[C@@H]1CN([C@H](C)CO)C(=O)c2cccc(NC(=O)c3ccncc3)c2O[C@H]1CN(C)C(=O)Nc1ccc(C(F)(F)F)cc1 | -2.7[16.7 µM] | -4.1 | 0.7 | / | 81.7* | /
COc1ccc(S(=O)(=O)Nc2ccc3c(c2)C(=O)N([C@@H](C)CO)C[C@@H](C)[C@H](CN(C)C(=O)Nc2ccccc2)O3)cc1 | -10.8[16.7 µM] | 1.9 | 1.5 | / | -2.9 | /
COc1ccc(OC)c(N(CC(=O)N2CCC(C)CC2)S(=O)(=O)c2ccccc2)c1 | 231.6* | -2.6 | / | -6.9 | -0.3 | -12.8
C#CCSc1ncc(-c2ccccc2)cn1 | -8.9 | -1.8 | -4.1 | -14.0 | 0.0 | 47.7*
COc1cc(S(=O)(=O)N2CCCCCC2)c(OC)cc1Br | 307.9* | -0.4 | / | -6.4 | 1.0 | 4.7
CCCNC(=O)C[C@@H]1C[C@@H]2c3cc(NC(=O)C4CCOCC4)ccc3O[C@@H]2[C@@H](CO)O1 | 2.9[16.7 µM] | -0.3 | -0.8 | / | 1.5 | /
CC[C@]12c3[nH]c4cc(CCC(=O)N(C)C)ccc4c3CCN1C(=O)[C@@H](CC(=O)NCc1ccc(OC)c(OC)c1)C[C@@H]2C(=O)N1CCN(C(=O)c2ccco2)CC1 | 1.7 | -0.9 | -3.3 | -1.5 | 1.4 | 5.5
Cc1ccc(NS(=O)(=O)c2cc(C(=O)Nc3cccc([N+](=O)[O-])c3)ccc2C)cc1 | 131.4* | 6.6 | -0.7 | -2.1 | 2.0 | 2.0
C#CCOCCOCCOCCNc1nc(N2CCN(C(=O)[C@H](CCCCN)n3cc([C@@H](N)CC(C)C)nn3)CC2)nc(N2CCN(C(=O)[C@H](Cc3cc4ccccc4[nH]3)n3cc([C@@H](N)Cc4ccc(O)cc4)nn3)CC2)n1 | / | 0.0 | / | 34.5* | -0.4 | -12.6
SMILES | miR122 inh | PglD DTNB | ERp5 inh | PDI turbidity | Cneo AK release | PvdQ acylase
CCCCNS(=O)(=O)c1ccc2nc(SCC(=O)Nc3ccccc3Cl)[nH]c2c1 | / | / | 1.0 | -0.1 | / | -3.0
C[C@H](CO)N1C[C@H](C)[C@@H](CN(C)Cc2ccc(Cl)c(Cl)c2)Oc2c(NS(=O)(=O)c3ccccc3)cccc2C1=O | 105.6*![16.7 µM] | -2.1 | 0.2 | / | -3.1 | /
COc1ccc(S(=O)(=O)Nc2cccc3c2O[C@H](CN(C)Cc2ccc(C(F)(F)F)cc2)[C@@H](C)CN([C@@H](C)CO)C3=O)cc1 | 59.5[16.7 µM] | -1.0 | 3.7 | / | 39.7 | /
CO[C@@H]1CN(C)C(=O)c2ccc(NC(=O)Nc3ccccc3)cc2OC[C@H](C)N(C(C)=O)C[C@@H]1C | 0.7[16.7 µM] | -3.4 | -0.9 | / | 3.6 | /
O=C(C[C@@H]1C[C@H]2c3cc(NS(=O)(=O)c4ccc(F)cc4)ccc3O[C@H]2[C@H](CO)O1)NCc1ccc(Oc2ccccc2)cc1 | 150.2*[16.7 µM] | 0.3 | 0.0 | / | 4.8 | /
CCC(=O)N1[C@@H]2Cn3c(cccc3=O)[C@H]1[C@@H](C(=O)NCc1ccc(F)cc1)[C@@H]2CO | 2.6[16.7 µM] | 0.2 | -0.7 | / | -1.0 | /
C[C@H](CO)N1C[C@H](C)[C@H](CN(C)CC2CCCCC2)Oc2c(NS(C)(=O)=O)cccc2C1=O | -2.5[16.7 µM] | -2.7 | 0.6 | / | 90.9* | /
C[C@@H]1CN([C@@H](C)CO)C(=O)c2cc(NC(=O)Nc3cccc4ccccc34)ccc2O[C@@H]1CN(C)Cc1ccc(Oc2ccccc2)cc1 | 4.8[16.7 µM] | -3.0 | -7.3 | / | -0.8 | /
CCN1C(=O)c2cccc3c(S(=O)(=O)Nc4ncccc4C)ccc1c23 | 95.6* | -7.4 | / | -1.5 | -7.9 | -3.4
CCNC(=S)NCc1ccc(Cl)cc1 | -6.9 | -5.6 | -8.2 | -3.4 | 14.3 | -13.0
CCCC#Cc1ccc2c(c1)O[C@@H](CN(C)C(=O)c1ccccn1)[C@H](C)CN([C@@H](C)CO)S2(=O)=O | 21.7[16.7 µM] | -0.1 | -2.8 | / | 1.0 | /
COc1cccc(NC(=S)N2CCC(Cc3ccccc3)CC2)c1 | 0.3 | -0.4 | 4.0 | -2.6 | 116.6* | -9.3
